Source: ChEMBL document CHEMBL3352661, “Cryptochinones from Cryptocarya chinensis act as farnesoid X receptor agonists” (Bioorg Med Chem Lett, 2014)
Calls of active or inactive are those of the source. The calls are words filed in the database; no cut-off is given here.

Key:
[1] = molecular target: T1, Bile acid receptor (Homo sapiens) (UniProt Q96RI1); experiment: Agonist activity at […] (unknown origin) expressed in human HepG2 cells co-expressing rat CYP7A1 gene promoter assessed as transrepression of CYP7A1 promoter driven luciferase activity at 10 uM relative to untreated control; format: cell-based
T1 sequence (whole entry): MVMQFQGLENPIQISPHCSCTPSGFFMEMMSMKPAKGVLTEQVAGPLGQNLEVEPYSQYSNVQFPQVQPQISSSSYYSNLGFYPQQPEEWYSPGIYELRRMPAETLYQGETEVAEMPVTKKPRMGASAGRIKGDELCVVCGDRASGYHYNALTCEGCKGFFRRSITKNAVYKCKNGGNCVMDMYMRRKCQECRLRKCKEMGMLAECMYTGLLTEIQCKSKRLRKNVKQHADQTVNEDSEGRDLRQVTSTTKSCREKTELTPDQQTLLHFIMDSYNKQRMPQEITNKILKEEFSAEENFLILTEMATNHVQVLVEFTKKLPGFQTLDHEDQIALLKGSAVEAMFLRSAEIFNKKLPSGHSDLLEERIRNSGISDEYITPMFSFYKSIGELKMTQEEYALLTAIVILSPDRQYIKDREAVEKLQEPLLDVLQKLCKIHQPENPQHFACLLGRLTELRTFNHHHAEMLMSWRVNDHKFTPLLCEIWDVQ
Procedure, shortened: (§1)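 Transient transfection of HepG2 cells (1 × 10^5/well; phenol red-free DMEM, 10% charcoal-stripped FBS, pen/strep) with pCMV-FXR (2 µg), rat CYP7A1 promoter reporter prCYP7A1-luc (6 µg) and pCMV-β-gal (1 µg). After 48 h exposure to 100 nM–10 µM, lysate luciferase was normalized to β-gal and expressed relative to DMSO (=1). 10 µM CDCA reference; at least three determinations.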

[2] = molecular target: T1, Bile acid receptor (Homo sapiens); experiment: Agonist activity at […] (unknown origin) expressed in human HepG2 cells co-expressing human PLTP gene promoter assessed as transactivation of PLTP promoter driven luciferase activity at 100 nM relative to untreated control; format: cell-based
Procedure, shortened: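 HepG2 cells (1 × 10^5 cells/well, phenol red-free DMEM, 10% charcoal-stripped FBS, pen/strep) transfected the next day with wild-type FXR plasmid pCMV-FXR (2 µg), pPLTP-Luc reporter (6 µg) and pCMV-β-gal (1 µg). Dosed 48 h at 100 nM–10 µM. Luciferase normalized to β-gal, expressed relative to DMSO (=1), 10 µM CDCA reference; mean ± SD of ≥3 determinations.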

HepG2 = experiment: Toxicity against human HepG2 cells assessed as effect on cell growth at 100 nM to 1 uM; format: cell-based; conditions: hepg2, 0.1 µM
[3] = molecular target: T1, Bile acid receptor (Homo sapiens); experiment: Agonist activity at […] (unknown origin) expressed in human HepG2 cells co-expressing human SHP gene promoter assessed as transactivation of SHP promoter driven luciferase activity at 100 nM relative to untreated control; format: cell-based
[4] = molecular target: T1, Bile acid receptor (Homo sapiens); experiment: Agonist activity at […] (unknown origin) expressed in human HepG2 cells co-expressing human PLTP gene promoter assessed as transactivation of PLTP promoter driven luciferase activity relative to untreated control; format: cell-based
[5] = molecular target: T1, Bile acid receptor (Homo sapiens); experiment: Agonist activity at […] (unknown origin) expressed in human HepG2 cells co-expressing rat CYP7A1 gene promoter assessed as transrepression of CYP7A1 promoter driven luciferase activity relative to untreated control; format: cell-based; procedure, shortened: as §1
[6] = molecular target: T1, Bile acid receptor (Homo sapiens); experiment: Agonist activity at […] (unknown origin) expressed in human HepG2 cells co-expressing rat CYP7A1 gene promoter assessed as transrepression of CYP7A1 promoter driven luciferase activity at 1 uM relative to untreated control; format: cell-based; procedure, shortened: as §1
[7] = molecular target: T1, Bile acid receptor (Homo sapiens); experiment: (§2) Agonist activity at GAL4 DNA binding domain tagged FXR ligand binding domain (unknown origin) expressed in human HepG2 cells assessed as receptor transactivation measured by relative luciferase activity at 1 uM by luciferase reporter gene based mammalian one-hybrid assay relative to untreated control; format: cell-based
Procedure, shortened: (§3)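 HepG2 cells seeded at 1 × 10^5 cells/well in phenol red-free DMEM with 10% charcoal-stripped FBS and penicillin/streptomycin. Next day transfected with pGAL4-FXR LBD (2 µg), pG5-luc (6 µg) and pCMV-β-gal normalizer (1 µg). Treated 48 h at 100 nM–10 µM, DMSO vehicle, 10 µM CDCA reference. Luciferase/β-gal ratio expressed relative to DMSO (=1); at least triplicate.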

[8] = molecular target: T1, Bile acid receptor (Homo sapiens); experiment: as §2, with “100 nM” for “1 uM”; format: cell-based; procedure, shortened: as §3
[9] = molecular target: T1, Bile acid receptor (Homo sapiens); experiment: Agonist activity at […] (unknown origin) expressed in human HepG2 cells co-expressing human SHP gene promoter assessed as transactivation of SHP promoter driven luciferase activity at 1 uM relative to untreated control; format: cell-based
[10] = molecular target: T2, Peroxisome proliferator-activated receptor gamma (Homo sapiens) (UniProt P37231); experiment: Agonist activity at PPARgamma (unknown origin) by receptor transactivation assay
T2 sequence (whole entry): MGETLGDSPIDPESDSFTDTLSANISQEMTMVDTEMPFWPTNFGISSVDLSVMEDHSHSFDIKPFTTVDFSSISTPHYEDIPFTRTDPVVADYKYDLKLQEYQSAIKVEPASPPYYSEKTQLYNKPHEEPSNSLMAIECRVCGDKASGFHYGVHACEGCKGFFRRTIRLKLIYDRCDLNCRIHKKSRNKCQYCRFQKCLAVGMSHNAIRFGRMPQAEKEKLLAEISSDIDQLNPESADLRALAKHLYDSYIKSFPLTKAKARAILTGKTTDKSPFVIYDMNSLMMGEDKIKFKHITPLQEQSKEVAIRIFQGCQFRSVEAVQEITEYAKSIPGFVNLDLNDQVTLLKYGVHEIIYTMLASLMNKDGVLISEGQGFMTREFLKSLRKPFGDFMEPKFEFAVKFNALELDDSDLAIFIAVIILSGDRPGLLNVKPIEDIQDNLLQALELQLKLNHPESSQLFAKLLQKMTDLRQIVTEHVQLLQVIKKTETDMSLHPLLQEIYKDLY

[11] = molecular target: T1, Bile acid receptor (Homo sapiens); experiment: Agonist activity at […] (unknown origin) expressed in human HepG2 cells co-expressing rat CYP7A1 gene promoter assessed as transrepression of CYP7A1 promoter driven luciferase activity at 100 nM relative to untreated control; format: cell-based; procedure, shortened: as §1
[12] = molecular target: T1, Bile acid receptor (Homo sapiens); experiment: Agonist activity at […] (unknown origin) expressed in human HepG2 cells co-expressing human SHP gene promoter assessed as transactivation of SHP promoter driven luciferase activity at 100 nM to 10 uM relative to untreated control; format: cell-based

Row | inhibition [1] [%] | Activity [2] | Activity [3] | Activity [4] | Activity [5] | Activity [6] | fold change (FC) [7] | Activity [8] | fold change (FC) [9] | Activity [10] | Activity [11] | Activity [12] | SMILES | Activity (HepG2)
1 | 60 | inactive | Active | Dose-dependent effect | Dose-dependent effect | inactive | 1.5 | inactive | 3 | inactive | inactive | – | CO[C@H]1CC2=C(C(=O)C[C@@H](c3ccccc3)O2)[C@H]2CC(=O)O[C@@H]12 [7-O-METHYLCRYPTOCHINONE A] | Non-toxic
2 | 60 | inactive | Active | Dose-dependent effect | Dose-dependent effect | inactive | 1.5 | inactive | 3 | inactive | inactive | – | CO[C@H]1CC2=C(C(=O)C[C@@H](c3ccccc3)O2)[C@@H]2CC(=O)O[C@H]12 [7-O-METHYLCRYPTOCHINONE B] | Non-toxic
3 | 60 | inactive | – | Dose-dependent effect | Dose-dependent effect | Active | 1.5 | inactive | – | inactive | inactive | Active | O=C1C[C@@H]2C3=C(C[C@H](O)[C@@H]2O1)O[C@H](c1ccccc1)CC3=O [CRYPTOCHINONE A] | Non-toxic
4 | 60 | inactive | – | Dose-dependent effect | Dose-dependent effect | Active | 1.5 | inactive | – | inactive | inactive | Active | O=C1C[C@H]2C3=C(C[C@H](O)[C@H]2O1)O[C@H](c1ccccc1)CC3=O [CRYPTOCHINONE B] | Non-toxic
